For series [1], the target named is T1, Autotaxin (Homo sapiens, UniProt Q13822). Put plainly: Inhibition of recombinant human ATX assessed as reduction in choline release using LPC(16:0) as substrate incubated for 15 hrs. The procedure, abridged: (§1)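 Recombinant human ATX with 16:0 LPC as substrate. Single-point inhibition was tested at 30 μM, and IC50 values were determined.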
Series [2] can be described thus: Protein binding in human plasma measured after 4 hrs by LC-MS/MS analysis. It counts as ADME, cell-free. The note with it: read-out: PPB (converted).
Series [3] in a line: Octanol/phosphate buffer partition coefficient, LogD of compound at pH 7.4 mixed for 1 hr using benchtop-rotator followed by further incubation for 1 hr by ESI-LC-MS/MS analysis. Type of series: physicochemical.
The nature of series [4]: Metabolic stability in human hepatocytes assessed as parent compound remaining at 1 uM measured after 2 hrs by LC-MS/MS analysis. Type of series: ADME, cell-based, Hepatocyte. The note with it: read-out: Stability. The procedure, abridged: (§2)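 Human and rat hepatocyte incubation; percent parent remaining after 2 h.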
Series [5] can be described thus: Metabolic stability in rat hepatocytes assessed as parent compound remaining at 1 uM measured after 2 hrs by LC-MS/MS analysis. It counts as ADME, cell-based, Hepatocyte. The note with it: read-out: Stability. The procedure, abridged:
as §2

Series [6] in a line: Plasma clearance in Sprague-Dawley rat at 1 mg/kg, iv by LC-MS/MS analysis. It counts as ADME, organism-based. The procedure, abridged:
(§3)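 Single-dose rat PK, 1 mg/kg iv and 3 mg/kg po, n = 3. Plasma clearance was taken from the iv dose. Bioavailability was calculated from the iv and oral doses.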

Series [7] in a line: Oral bioavailability in Sprague-Dawley rat at 3 mg/kg by LC-MS/MS analysis. Type of series: ADME, organism-based. The note with it: in vivo. The procedure, abridged:
as §3

Series [8] has as its target T1, Autotaxin. Put plainly: Inhibition of LysoPLD activity of ATX in human plasma assessed as reduction in choline release using LPC(16:0) as substrate incubated for 15 hrs. It counts as cell-free. The procedure, abridged: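 LysoPLD activity in human plasma with 16:0 LPC as substrate; IC50 determined.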
A short description of series [9]: AUC in Sprague-Dawley rat at 0.5 mg/kg, po administered as single cassette dosing by LC-MS/MS analysis. Type of series: ADME, organism-based. The note with it: in vivo. The procedure, abridged: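 Rat cassette dosing, 0.5 mg/kg oral; plasma AUC reported.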
Series [10] can be described thus: Protein binding in rat plasma measured after 4 hrs by LC-MS/MS analysis. Type of series: ADME, cell-free. The note with it: read-out: PPB (converted).
Series [11] concerns the target T1, Autotaxin. Put plainly: Inhibition of recombinant human ATX assessed as reduction in choline release at 30 uM using LPC(16:0) as substrate incubated for 15 hrs relative to control. The procedure, abridged:
as §1

For `O=C(C[C@H]1CC[C@H](C(=O)O)CC1)N1CCc2c(n(Cc3cccc(F)c3)c3ncccc23)C1`, the IC50 in series [1] is 17 nM. The fraction unbound at 4 h in series [2] was 0.007. This compound also came in with a logD at 1 h in [3] of 1.07.

For `O=C(O)CCCCC(=O)N1CCc2c(n(Cc3cccc(F)c3)c3ncccc23)C1`, the remaining at 2 h, 1 µM worked out at 29% in series [4] and 10% in series [5]. The clearance in [6] turned out to be 7.5 mL/min/kg. Besides, the IC50 in [1] is 50 nM. In series [3], this compound registered a logD at 1 h of 0.51. Moreover, the bioavailability in [7] amounted to 30%.

For the compound `O=C(CC12CCC(C(=O)O)(CC1)CC2)N1CCc2c(n(Cc3ccc(F)cc3)c3ncccc23)C1`, the IC50 was found to be 6.1 nM in [8] and 12 nM in [1]. For the same compound, the fraction unbound at 4 h in series [2] is 0.014; in series [10] it was 0.054. This compound registered an AUC in [9] of 420 ng·h/mL.

Take `O=C(O)c1cccc(CC(=O)N2CCc3c(n(Cc4cccc(F)c4)c4ncccc34)C2)c1`: the IC50 in series [1] is 100 nM. Besides, the fraction unbound at 4 h in series [2] was 0.011.

As to `O=C(O)CCCCCC(=O)N1CCc2c(n(Cc3ccccc3)c3ncccc23)C1`, the IC50 in [1] amounted to 250 nM.

Take `CC(=O)N1CCc2c(n(Cc3ccccc3)c3ncccc23)C1`: the inhibition in series [11] stood at 51.6%.

In the case of `O=C(O)c1ccc(CC(=O)N2CCc3c(n(Cc4cccc(F)c4)c4ncccc34)C2)cc1`, the IC50 in [1] was 28 nM. Besides, the fraction unbound at 4 h in [2] is 0.01. The logD at 1 h in series [3] worked out at 0.67.

Take `O=C(CC12CCC(C(=O)O)(CC1)C2)N1CCc2c(n(Cc3ccc(F)cc3F)c3ncccc23)C1`: the IC50 in [8] was determined as 7.9 nM; in series [1], 11 nM. Also, the fraction unbound at 4 h in series [2] is 0.008; in [10] it was 0.061. In addition, the AUC in series [9] was 500 ng·h/mL.

On to `C[C@]1(C(=O)O)CC[C@H](CC(=O)N2CCc3c(n(Cc4ccc(F)cc4F)c4ncccc34)C2)CC1`, for which the results for the IC50 in series [8] and in series [1] were 25 nM and 22 nM, respectively. Also, the fraction unbound at 4 h in series [2] is 0.009; in series [10] it was 0.039. The AUC in series [9] stood at 677 ng·h/mL.
